Measured values collected from several papers.
Each line is one published result; the experiments were not run side by side.
Target: TGF-beta receptor type-2 (TGFBR2, Homo sapiens, UniProt P37173)

O=C(c1ccc(Nc2ncc(Cl)c(-c3cc4ccccc4s3)n2)cc1)N1CCC(N2CCCC2)CC1
remaining binding (binding, competition with immobilised ligand; 1 µM): 84%

CN(C)c1nccc(-c2cnc3ncccn23)n1
remaining binding (binding; 1 µM): 76%

C=CC(=O)N1CCC(C(=O)NCC(=O)N2CCN(c3nc(-c4cnc(N)nc4C(F)F)nc(N4CCOCC4)n3)CC2)CC1
remaining binding (binding, competition with immobilised ligand; 1 µM): 88%

CCN1CCN(Cc2ccc(C(=O)Nc3ccc(C)c(Oc4ccc5c(c4)CC(=O)N5)c3)cc2C(F)(F)F)CC1
remaining binding (binding, competition with immobilised ligand; 1 µM): 100%

COc1cnc(Nc2cccc(S(N)(=O)=O)c2)nc1N1CCN(c2ccccc2)CC1
remaining binding (binding, competition with immobilised ligand; 1 µM): 100%

O=C(Nc1c[nH]nc1C(=O)NC1CCNCC1)c1cc(F)cc(F)c1
remaining binding (binding, competition with immobilised ligand; 1 µM): 90%

O=C(NS(=O)(=O)c1ccc(NCC2CCOCC2)c([N+](=O)[O-])c1)c1ccc(N2CCN(Cc3ccc(C(F)(F)F)cc3-c3ccc(Cl)cc3)CC2)cc1Oc1cnc2[nH]ccc2c1
remaining binding (cell-free assay, competition with immobilised ligand; 1 µM): 76%

COc1ncc2cc3ccccc3nc2c1C#N
remaining binding (cell-free assay, competition with immobilised ligand; 5 µM): 100%

COc1ccnn2ncc(-c3ccnc(N(C)C)n3)c12
remaining binding (binding; 1 µM): 100%

O=C(N[C@H]1CCCCC/C=C\C2C[C@@]2(C(=O)O)NC(=O)[C@@H]2C[C@@H](Oc3ccncc3)CN2C1=O)OC1CCCC1 (stereo partly drawn)
remaining binding (cell-free assay, competition with immobilised ligand; 1 µM): 85%

Cc1cnn2ncc(-c3ccnc(N(C)C)n3)c2c1
remaining binding (binding; 1 µM): 80%

O=C(NCCCN1CCOCC1)c1ccc(Nc2ncc(Cl)c(-c3ccc(Cl)s3)n2)cc1
remaining binding (binding, competition with immobilised ligand; 1 µM): 100%

CO[C@@H](C)c1c(Nc2ccc([C@@H](N(C)C(=O)C3CCS(=O)(=O)CC3)C(F)(F)F)cc2)cnc2cc(Cl)nn12
remaining binding (cell-free assay, competition with immobilised ligand; 1 µM): 100%

O=C(NCCCN1CCOCC1)c1ccc(Nc2nccc(-c3cc4ccccc4s3)n2)cc1
remaining binding (binding, competition with immobilised ligand; 1 µM): 64%

CN(C)c1nccc(-c2cnn3ncccc23)n1
remaining binding (binding; 1 µM): 73%

CC1=C(C#N)[C@@H](c2ccc3[nH]nc(C)c3c2)C(C#N)=C(c2ccc(Cl)cc2)N1
remaining binding (cell-free assay, competition with immobilised ligand; 1 µM): 74.6%

C[C@H]1CCN(c2nccc(-c3cnn4ncccc34)n2)C1
remaining binding (binding; 1 µM): 60%

COCCOc1nc(-c2ccc(Cl)nc2)nc2c1CN(C(=O)c1ncn3ccccc13)CC2
remaining binding (cell-free assay, competition with immobilised ligand; 0.1 µM): 94%

c1cnn2ncc(-c3ccnc(N4CCC45COC5)n3)c2c1
remaining binding (binding; 1 µM): 36%

CC1=C(C#N)C(c2ccc3c(c2)c(NC(=O)c2ccccc2C)nn3C)C(C#N)=C(C)N1
remaining binding (cell-free assay, competition with immobilised ligand; 1 µM): 99%

C[C@@H](c1ccc(-n2cnc3c(N)ncnc32)cc1)N1CCc2nn(C)c(Cc3ccccc3)c2C1=O
remaining binding (binding, competition with immobilised ligand; 0.1 µM): 84%
